Most compounds without a hit are left out; they make up all but 3.7% or so of the library.
OX1R antag-1: OX1R (HCRTR1) antagonists, primary screen, fluorescence, CHO/OX1R cells, Fluo-8 calcium, orexin A; Fluo-8 calcium fluorescence; inhibition, % at 5 µM; 330,000 compounds, 0.43% hits;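 active = inhibition above its plate's threshold, mean inhibition of all tested compounds on the plate plus 3 SD, cut at about 37% in these data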
CHO parental Ca: ATP-evoked calcium signal inhibitors, parental CHO, primary screen, counter-screen for OX1R antagonist project, cell-based, fluorescence, Fluo-8 calcium dye. parental CHO-K1, ATP-induced calcium, Fluo-8 fluorescence. inhibition, % at 5.6 µM. 330,000 compounds, 0.63% hits;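 active = inhibition above that plate's mean sample inhibition plus 3 SD, cut at about 26% in these data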
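Assay system: untransfected parental CHO cell line. Also added: ATP agonist challenge. Dosing: one dose, 5.6 µM nominal. Measured by: Fluo-8 fluorescence. Read-out: % inhibition. Benchmarks: ATP wells versus no-ATP DMSO wells. Repeats: no replicates.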
GPR7 antagonist: GPR7 receptor antagonists, primary screen, cell-based, fluorescence, single concentration; GPR7-expressing cells, fluorescence antagonist assay; inhibition, % at 4.4 µM; 290,000 compounds, 1.1% hits; AID 1861, 2009; in the data active = inhibition above about 16%, passing the limit was not always enough;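 also: cells stimulated with the agonist NPW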
Target sequence (P48145 whole entry, looked up): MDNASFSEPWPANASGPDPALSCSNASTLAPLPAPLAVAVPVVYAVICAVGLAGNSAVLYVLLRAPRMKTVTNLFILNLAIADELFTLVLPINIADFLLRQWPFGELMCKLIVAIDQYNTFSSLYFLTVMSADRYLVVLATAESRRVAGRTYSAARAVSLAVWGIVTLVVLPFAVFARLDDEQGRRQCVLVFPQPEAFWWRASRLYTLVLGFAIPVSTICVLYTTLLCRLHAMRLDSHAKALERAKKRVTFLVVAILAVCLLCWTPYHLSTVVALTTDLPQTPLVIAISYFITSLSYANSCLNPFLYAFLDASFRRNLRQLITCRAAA
EP2 antag: human EP2 receptor antagonists, primary screen, TR-FRET cAMP, C6 glioma cells | Prostaglandin E2 receptor EP2 subtype (Homo sapiens), P43116 | C6 glioma cells expressing human EP2; cells stimulated with saturating PGE2 | inhibition, % at 25 µM | 260,000 compounds, 0.52% hits | AID 1422, 2008;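 active = percent inhibition above 40 after rounding to a whole number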;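 also: rat C6 glioma host cells with rolipram phosphodiesterase inhibitor present; the protocol text gives 20 µM as final concentration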
OX1R antag-2: antagonists of human orexin 1 receptor (OX1R). Orexin/Hypocretin receptor type 1 (Homo sapiens), O43613. OX1R-expressing cells, FRET antagonist read-out. inhibition, % at 6.6 µM. 330,000 compounds, 1.8% hits. AID 485270, 2010; in the data active = inhibition mostly above about 38%, no sharp cut-off; inactive = mostly below about 40%
EP2 modulator: EP2 receptor modulators, cAMP readout, primary screen, cell-based, HTRF cAMP, PGE2 stimulation | induction, % at 25 µM | EP2-expressing cells, cAMP HTRF FRET, PGE2 co-stimulation | Prostaglandin E2 receptor EP2 subtype (Homo sapiens), P43116 | 260,000 compounds, 0.83% hits;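 active = compounds whose cAMP rise, as percent of the full-agonist control response, exceeds 60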;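 also: rat C6 glioma line stably carrying human EP2 under a CMV promoter; the protocol text gives 20 µM as final concentration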
OX1R Fluo8 conf: OX1R (HCRTR1) antagonists, confirmation, fluorescence, CHO/OX1R cells, Fluo-8 calcium, orexin A. shares compounds with OX1R antag-1. orexin A calcium Fluo-8 fluorescence. inhibition, % at 5 µM. 1,100 compounds, 38% hits; in the data active = inhibition above about 29%
CHO Ca counter: ATP-evoked calcium inhibition in parental CHO, counter-screen for OX1R antagonist project, cell-based, fluorescence, CHO-K1, triplicate; shares compounds with OX1R antag-1; ATP-induced calcium, Fluo-8 fluorescence; inhibition, % at 5.6 µM; 1,100 compounds, 9.3% hits;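 active = inhibition above a per-plate limit, the mean inhibition of that plate's test compounds plus 3 SD, cut at about 25% in these data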
OX1R HTRF confirm: OX1R (HCRTR1) antagonists, confirmation, cell-based, HTRF. AID 492964, 2010. shares compounds with OX1R antag-2. 1,800 compounds, 49% hits. inhibition, % at 6.6 µM. OX1R-expressing cells, HTRF antagonist assay; in the data active = inhibition above about 55%;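 also: CHO cells expressing OX1R stimulated with orexin A at about EC80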
CHO-K1 HTRF: signal inhibition in parental CHO-K1 cells, counter-screen for OX1R antagonist project, cell-based, HTRF. shares compounds with OX1R antag-2. HTRF counterscreen. inhibition, % at 6.6 µM. 1,800 compounds, 48% hits; in the data active = inhibition above about 17%
Numbers stand for hits; 0 = inactive; - = no result given.

SMILES | OX1R antag-1 | CHO parental Ca | GPR7 antagonist | EP2 antag | OX1R antag-2 | EP2 modulator | OX1R Fluo8 conf | CHO Ca counter | OX1R HTRF confirm | CHO-K1 HTRF
Cc1ccc(CNC(=O)CSc2nc3c(sc4ccccc43)c(=O)n2CCCN2CCCC2)cc1 | 0 | 0 | 0 | 0 | 0 | 0 | - | - | - | -
COc1ccc(OC)c(NC(=O)c2csc(Cl)c2OC)c1 | 80 | 0 | 0 | - | 105 | - | 0 | 0 | 82 | 0
CCSC1=N/C(=C\c2ccc3c(c2)OCO3)C(=O)S1 | 0 | 0 | 0 | 0 | 0 | 0 | - | - | - | -
COc1ccc(N(CC(=O)NCCc2ccc(C)cc2)S(=O)(=O)c2c(C)noc2C)cc1 | 0 | 0 | 0 | - | 55 | - | 34 | 0 | 84 | 0
O=C(NC(=S)Nc1ccccc1O)c1ccc(-c2ccc(Cl)cc2)o1 | 0 | 0 | 0 | 0 | 0 | 0 | - | - | - | -
COc1cccc(/C=C/c2ccc3cccc(O)c3n2)c1OC | 0 | 0 | 0 | - | 0 | - | - | - | - | -
CCN(CC)C(=O)CSc1nc2c(sc(=S)n2-c2ccccc2OC)c(=O)n1-c1ccccc1 | 0 | 0 | 0 | - | 76 | - | 38 | 0 | 69 | 0
FC(F)(F)COc1ccc(-n2ccnc2)nn1 | 0 | 0 | 0 | 0 | 0 | 0 | 0 | 0 | - | -
CCOC(=O)c1ccc(Nc2cnc3ccccc3n2)cc1 | 46 | 0 | 0 | 0 | 62 | 0 | 0 | 0 | 0 | 0
CCC1(CC)N([O-])C(C)=C(c2ccccc2)[N+]1=O | 0 | 0 | 0 | 0 | 0 | 0 | - | - | - | -
CC(C)Cn1cnc2c(c(-c3ccccc3)c(-c3ccccc3)n2Cc2ccco2)c1=N | 0 | 0 | 0 | 0 | 0 | 0 | - | - | - | -
COc1cc(NS(=O)(=O)c2ccc(NC(=S)NC(=O)c3ccco3)cc2)nc(OC)n1 | 0 | 0 | 0 | 0 | 0 | 0 | - | - | - | -
CCOC(=O)c1cc(C(=O)Nc2ccccc2F)nn1C | 0 | 0 | 0 | 0 | 0 | 0 | - | - | - | -
CCN(c1ccccc1)S(=O)(=O)c1cc2c(cc1C)N(C)CCO2 | 0 | 0 | 0 | - | 0 | - | - | - | - | -
CN(C(=O)c1ccccc1Br)C1CCS(=O)(=O)C1 (stereo unspecified) | 0 | 0 | - | - | 0 | - | - | - | - | -
COc1ccc(-c2csc(NC(=O)c3cc(C)oc3C)n2)cc1OC | 0 | 0 | 0 | - | 64 | - | 0 | 0 | 69 | 0
CCOC(=O)C1CCN(c2cc3c(cc2NC(=O)c2ccccc2OCC)n(C)c(=O)n3C)CC1 | 0 | 0 | 0 | - | 35 | - | 0 | 0 | 0 | 0
COc1ccc(Cl)cc1NC(=O)/C=C/C(=O)O | 0 | 0 | 0 | 0 | 0 | 0 | - | - | - | -
Cc1cc(N/N=C/c2ccccc2O)nc(-c2ccccc2O)n1 | 54 | 0 | 0 | 60 | 90 | 0 | 0 | 0 | 0 | 0
O=C(c1cccc(-c2nnc(-c3ccccc3)o2)c1)N1CCCCC1 | 0 | 0 | 0 | 0 | 0 | 0 | - | - | - | -
